In ChEMBL document CHEMBL1125330, “N-substituted pyrazino[2,3-c][1,2,6]thiadiazine 2,2-dioxides. A new class of diuretics” (J Med Chem, 1992):

Key:
[1] = tested on: Rattus norvegicus; assay: Urinary sodium 1 hr after the compound was administered 10 mg/kg po in rat; format: ADME, organism-based, Urine; set-up: dose 10 mg/kg, route oral; settings: in vivo
Outline: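 Onset and duration study in fasted, water-loaded male Sprague-Dawley rats housed two per metabolic cage, six pairs per group. Single oral dose given, then water 2.5 mL/100 g po. Urine volume and sodium (flame photometry) measured over 0-1, 1-2, 2-3, 3-4 and 4-6 h intervals. Mean values compared with vehicle by Student t-test.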

[2] = tested on: Rattus norvegicus; assay: Mean potassium excretion in rats when compound administered at 2.5 mg/kg po and vehicle dosed at 8.4 umol/kg; format: ADME, organism-based; set-up: dose 2.5 mg/kg, route oral; settings: in vivo
Outline: (§1)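 Male Sprague-Dawley rats (HC/CFY, 175-200 g), no food or water for 18 h before and during the test. Single gavage dose (2.5-160 mg/kg; vehicle 1% carboxymethyl cellulose/0.1% Tween 80, 0.5 mL/100 g bw), then distilled water 2.5 mL/100 g bw po. Individual metabolic cages, 6 h urine. K+ by flame photometry, Cl- colorimetric, as mequiv/6 h/kg bw; unpaired Student t-test vs control.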

[3] = tested on: Rattus norvegicus; assay: Volume of urine 1 hr after the compound was administered 10 mg/kg po in rat; format: ADME, organism-based; set-up: dose 10 mg/kg, route oral; settings: in vivo
Outline: (§2)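 Onset/duration protocol: male Sprague-Dawley rats (HC/CFY, 175-200 g), food and water withdrawn for 18 h before and during the test. Single gavage dose in 1% carboxymethyl cellulose/0.1% Tween 80 (0.5 mL/100 g bw), then distilled water load (2.5 mL/100 g bw po). Two rats per metabolic cage, six pairs per group. Urine collected at 0-1, 1-2, 2-3, 3-4 and 4-6 h; Na+ by flame photometry. Vehicle controls; nonpaired Student t-test.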

[4] = tested on: Rattus norvegicus; assay: Volume of urine 2 hr after the compound was administered 10 mg/kg po in rat; format: ADME, organism-based; set-up: dose 10 mg/kg, route oral; settings: in vivo; outline: as §2
[5] = tested on: Rattus norvegicus; assay: Volume of urine 3h after the compound was administered 10 mg/kg po in rat; format: ADME, organism-based; set-up: dose 10 mg/kg, route oral; settings: in vivo; outline: as §2
[6] = tested on: Rattus norvegicus; assay: Volume of urine 4 hr after the compound was administered 10 mg/kg po in rat; format: ADME, organism-based; set-up: dose 10 mg/kg, route oral; settings: in vivo; outline: as §2
[7] = tested on: Rattus norvegicus; assay: Volume of urine 6 hr after the compound was administered 10 mg/kg po in rat; format: ADME, organism-based; set-up: dose 10 mg/kg, route oral; settings: in vivo; outline: as §2
[8] = tested on: Rattus norvegicus; assay: Mean Chlorine excretion in rats when compound administered at 2.5 mg/kg po and vehicle dosed at 8.4 umol/kg; format: ADME, organism-based; set-up: dose 2.5 mg/kg, route oral; settings: in vivo; outline: as §1
[9] = tested on: Rattus norvegicus; assay: Mean Chlorine excretion in rats when compound administered at 20 mg/kg po and vehicle dosed at 67.18 umol/kg; format: ADME, organism-based; set-up: dose 20 mg/kg, route oral; settings: in vivo; outline: as §1
[10] = tested on: Rattus norvegicus; assay: Mean Chlorine excretion in rats when compound administered at 40 mg/kg po and vehicle dosed at 134.35 umol/kg; format: ADME, organism-based; set-up: dose 40 mg/kg, route oral; settings: in vivo; outline: as §1
[11] = tested on: Rattus norvegicus; assay: Mean urinary output in rats when compound administered at 0 mg/kg po and vehicle dosed at 0 umol/kg; format: ADME, organism-based, Urine; set-up: dose 0 mg/kg, route oral; settings: in vivo
Outline: (§3)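 Water-loaded male Sprague-Dawley rats (HC/CFY, 175-200 g) fasted and without water for 18 h. Oral gavage of 2.5-160 mg/kg in 1% CMC with 0.1% Tween 80, then distilled water 2.5 mL/100 g po. Urine collected 6 h in metabolic cages, mean output in mL/6 h/kg bw. Unpaired Student t-test against vehicle; dose-response by linear regression.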

[12] = tested on: Rattus norvegicus; assay: Mean urinary output in rats when compound administered at 10 mg/kg po and vehicle dosed at 33.59 umol/kg; format: ADME, organism-based, Urine; set-up: dose 10 mg/kg, route oral; settings: in vivo; outline: as §3
[13] = tested on: Rattus norvegicus; assay: Mean urinary output in rats when compound administered at 2.5 mg/kg po and vehicle dosed at 8.4 umol/kg; format: ADME, organism-based, Urine; set-up: dose 2.5 mg/kg, route oral; settings: in vivo; outline: as §3
[14] = tested on: Rattus norvegicus; assay: Mean urinary output in rats when compound administered at 20 mg/kg po and vehicle dosed at 67.18 umol/kg; format: ADME, organism-based, Urine; set-up: dose 20 mg/kg, route oral; settings: in vivo; outline: as §3
[15] = tested on: Rattus norvegicus; assay: Mean urinary output in rats when compound administered at 40 mg/kg po and vehicle dosed at 134.35 umol/kg; format: ADME, organism-based, Urine; set-up: dose 40 mg/kg, route oral; settings: in vivo; outline: as §3
[16] = tested on: Rattus norvegicus; assay: Mean urinary output in rats when compound administered at 5 mg/kg po and vehicle dosed at 16.79 umol/kg; format: ADME, organism-based, Urine; set-up: dose 5 mg/kg, route oral; settings: in vivo; outline: as §3
[17] = tested on: Rattus norvegicus; assay: Mean urinary output in rats when compound administered at 80 mg/kg po and vehicle dosed at 268.71 umol/kg; format: ADME, organism-based, Urine; set-up: dose 80 mg/kg, route oral; settings: in vivo; outline: as §3
[18] = Acute toxicity in mice when given po; format: organism-based; settings: mouse, in vivo, read-out: DL50 (the source's name)
Outline: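 Male Swiss mice (SPF, HC/CFLP strain, 20–25 g), oral dosing; mortality followed over 15 days; LD50 derived by the Litchfield and Wilcoxon method.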

[19] = tested on: Rattus norvegicus; assay: Dose required to produce an excretion of 2 mequiv of Na+/kg bw/6h vs control groups; format: functional
Outline: (§4)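 Male Sprague-Dawley rats (HC/CFY, 175-200 g), fasted and water-deprived 18 h before and during the test. Compound dosed by gavage in 1% carboxymethyl cellulose/0.1% Tween 80, then water load 2.5 mL/100 g bw po. Urine collected 6 h in metabolic cages; Na+ by flame photometry. Effective doses vs vehicle controls derived by linear regression of dose-response data.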

[20] = organism: Rattus norvegicus; assay: Dose required to produce increase in 50 % in urine production vs control groups; format: functional; settings: Rattus norvegicus, Urine; outline: as §4
[21] = tested on: Rattus norvegicus; assay: Post dosing time interval of maximum activity; format: functional
Outline: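 Interval of peak activity taken from timed urine collections (0-1, 1-2, 2-3, 3-4, 4-6 h) after a single oral dose in water-loaded fasted rats, […]. Urine volume and Na+ excretion followed over time.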

NS(=O)(=O)c1cc2c(cc1Cl)NCNS2(=O)=O [HYDROCHLOROTHIAZIDE]
Urinary Na+ [1]: 0.19 m equiv | K [2]: 1.26 m equiv 6hr-1 kg-1 (body weight)-1 | Urine volume [3]: 1.38 mL | Urine volume [4]: 4.97 mL | Urine volume [5]: 3.37 mL | Urine volume [6]: 2.92 mL | Urine volume [7]: 3.42 mL | Cl- [8]: 4.42 m equiv 6hr-1 kg-1 (body weight)-1 | Cl- [9]: 4.67 m equiv 6hr-1 kg-1 (body weight)-1 | Cl- [10]: 3.94 m equiv 6hr-1 kg-1 (body weight)-1 | V [11]: 24.3 ml 6hr-1 (kg of body weight)-1 | V [12]: 39.01 ml 6hr-1 (kg of body weight)-1 | V [13]: 32.5 ml 6hr-1 (kg of body weight)-1 | V [14]: 42.94 ml 6hr-1 (kg of body weight)-1 | V [15]: 44.48 ml 6hr-1 (kg of body weight)-1 | V [16]: 38.07 ml 6hr-1 (kg of body weight)-1 | V [17]: 47.06 ml 6hr-1 (kg of body weight)-1 | LD50 [18]: > 6000 mg/kg | ED2 [19]: 1.57 mg/kg | ED50 [20]: 4.86 mg/kg | Time [21]: 2 h
